The source made the active and inactive calls. The rule behind the calls is not given here.
Experiments:
Aspergillus fumigatus [1] = assay: Antifungal activity against Aspergillus fumigatus ATCC 90906 assessed as inhibition of fungal growth at 20 ug/mL by alamar blue assay; type: functional, organism-based
How it was run: (§1)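 Broth microdilution modified from NCCLS. DMSO stocks serially diluted in saline and plated in duplicate. Inoculum set by 0.5 McFarland standard. Media: C. albicans in SDB or RPMI 1640; C. neoformans in SDB; A. fumigatus in RPMI-1640 + 5% Alamar Blue. Highest final concentration 20 µg/mL. Plates read before and after incubation by fluorescence 544ex/590em (A. fumigatus) or OD 630 nm. IC50 from percent growth vs concentration.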

Cryptococcus neoformans [2] = assay: Antifungal activity against Cryptococcus neoformans ATCC 90113 assessed as inhibition of fungal growth by alamar blue assay; type: functional, organism-based; how it was run: as §1
Candida albicans [3] = assay: Antifungal activity against Candida albicans ATCC 90028 assessed as inhibition of fungal growth by alamar blue assay; type: functional, organism-based; how it was run: as §1
Candida albicans [4] = assay: Antifungal activity against Candida albicans ATCC 90028 by microscopy; type: functional
How it was run: (§2)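 Modified NCCLS microdilution. Samples in DMSO serially diluted in saline and tested in duplicate against inocula standardized to 0.5 McFarland. Broths: C. albicans SDB or RPMI 1640; C. neoformans SDB; A. fumigatus YM broth. Highest final concentration 20 µg/mL. MIC read visually as the lowest concentration with no detectable growth (for Alamar Blue wells, no blue-to-pink change).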

Cryptococcus neoformans [5] = assay: Antifungal activity against Cryptococcus neoformans ATCC 90113 by microscopy; type: functional
How it was run: as §2, with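 “McFarland.” for “McFarland. Broths: C. albicans SDB or RPMI 1640; C. neoformans SDB; A. fumigatus YM broth.”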

Cryptococcus neoformans [6] = assay: Fungicidal activity against Cryptococcus neoformans ATCC 90113; type: functional
Candida albicans [7] = assay: Fungicidal activity against Candida albicans ATCC 90028; type: functional
Aspergillus fumigatus [8] = assay: Fungicidal activity against Aspergillus fumigatus ATCC 90906; type: functional
Aspergillus fumigatus [9] = assay: Antifungal activity against Aspergillus fumigatus ATCC 90906 assessed as inhibition of fungal growth by alamar blue assay; type: functional, organism-based; how it was run: as §1
Aspergillus fumigatus [10] = assay: Antifungal activity against Aspergillus fumigatus ATCC 90906 by microscopy; type: functional; how it was run: as §2
[11] = Cytotoxicity against african green monkey Vero cells after 48 hrs by neutral red assay; type: cell-based; details: chlorocebus sabaeus, read-out: TC50
How it was run: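 Vero kidney fibroblasts seeded at 25,000 cells/well and grown 24 h, then exposed to samples up to 20 µg/ml for 48 h. Viable cells measured by neutral red assay. IC50 taken from growth-inhibition vs concentration curves. DMSO served as vehicle control.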

[12] = Aspergillus fumigatus, ATCC 90906, read-out: IC50

Structure (SMILES)	inhibition (Aspergillus fumigatus [1])	IC50 (Cryptococcus neoformans [2])	IC50 (Candida albicans [3])	MIC (Candida albicans [4])	MIC (Cryptococcus neoformans [5])	MFC (Cryptococcus neoformans [6])	MFC (Candida albicans [7])	MFC (Aspergillus fumigatus [8])	IC50 (Aspergillus fumigatus [9]; [12])	MIC (Aspergillus fumigatus [10])	CC50 at 48 h [11]	IC50 (Aspergillus fumigatus [9])
COc1ccccc1N(CCCCCC1CCCCC1)c1ccc[n+](C)c1.[I-]	inactive	3 µg/mL	5 µg/mL	10 µg/mL	5 µg/mL	5 µg/mL	10 µg/mL	–	–	–	–	–
C[n+]1cccc(N(CCCCCC2CCCCC2)c2ccccc2Cl)c1.[I-]	–	2 µg/mL	2.8 µg/mL	5 µg/mL	2.5 µg/mL	2.5 µg/mL	5 µg/mL	> 20 µg/mL	18 µg/mL	> 20 µg/mL	–	–
C[n+]1c2cc(Cl)ccc2cc2[nH]c3ccccc3c21.O=S(=O)([O-])C(F)(F)F	–	15 µg/mL	3 µg/mL	> 20 µg/mL	> 20 µg/mL	–	–	–	> 20 µg/mL	–	2.1 µg/mL	–
C[n+]1cccc(N(CCCCCC2CCCCC2)c2cccc(Cl)c2)c1.[I-]	–	0.7 µg/mL	3 µg/mL	5 µg/mL	1.3 µg/mL	1.3 µg/mL	10 µg/mL	20 µg/mL	12.4 µg/mL	20 µg/mL	> 10 µg/mL	–
C[n+]1c2ccccc2cc2[nH]c3cccc(Cl)c3c21.[I-]	–	> 20 µg/mL	> 20 µg/mL	–	–	–	–	–	> 20 µg/mL	–	> 4.7 µg/mL	–
C[n+]1cc(N(CCCCCC2CCCCC2)c2ccc(Cl)cc2)cc2ccccc21.[I-]	–	0.4 µg/mL	0.5 µg/mL	1.3 µg/mL	0.6 µg/mL	2.5 µg/mL	5 µg/mL	10 µg/mL	0.8 µg/mL	1.3 µg/mL	10 µg/mL	–
C[n+]1cccc(N(CCCCCC2CCCCC2)c2ccc(C(F)(F)F)cc2)c1.[I-]	–	1.5 µg/mL	1 µg/mL	2.5 µg/mL	2.5 µg/mL	5 µg/mL	10 µg/mL	5 µg/mL	1.5 µg/mL	2.5 µg/mL	> 10 µg/mL	–
Clc1ccc(Nc2cc3ccccc3[n+](CCCCCC3CCCCC3)c2)cc1.[I-]	–	1 µg/mL	2 µg/mL	> 20 µg/mL	1.6 µg/mL	> 20 µg/mL	–	–	–	–	> 10 µg/mL	Not Active
C[n+]1cccc(N(CCCCCC2CCCCC2)c2cccc(C(F)(F)F)c2)c1.[I-]	–	1.5 µg/mL	3 µg/mL	5 µg/mL	2.5 µg/mL	5 µg/mL	20 µg/mL	10 µg/mL	1.5 µg/mL	2.5 µg/mL	> 10 µg/mL	–
C[n+]1cc(N(CCCCCC2CCCCC2)c2ccccc2Cl)cc2ccccc21.[I-]	–	0.2 µg/mL	0.63 µg/mL	1.3 µg/mL	0.3 µg/mL	0.6 µg/mL	1.3 µg/mL	20 µg/mL	3.1 µg/mL	5 µg/mL	–	–
Clc1cccc(Nc2cc3ccccc3[n+](CCCCCC3CCCCC3)c2)c1.[I-]	–	2 µg/mL	2 µg/mL	6.3 µg/mL	3.1 µg/mL	50 µg/mL	13 µg/mL	> 20 µg/mL	3.5 µg/mL	6.3 µg/mL	> 10 µg/mL	–
C[n+]1cccc(N(CCCCCC2CCCCC2)c2ccccc2C#N)c1.[I-]	inactive	6.6 µg/mL	–	–	10 µg/mL	20 µg/mL	–	–	–	–	> 10 µg/mL	–
C[n+]1c2ccc(Cl)cc2cc2c1c1ccccc1n2CCCCCC1CCCCC1.[I-]	–	0.9 µg/mL	0.6 µg/mL	1.3 µg/mL	2.5 µg/mL	10 µg/mL	> 20 µg/mL	> 20 µg/mL	–	1.3 µg/mL	1.4 µg/mL	–
Cc1cccc(N(CCCCCC2CCCCC2)c2ccc[n+](C)c2)c1.[I-]	–	1.4 µg/mL	3 µg/mL	5 µg/mL	2.5 µg/mL	2.5 µg/mL	10 µg/mL	20 µg/mL	8.7 µg/mL	10 µg/mL	> 10 µg/mL	–
Clc1ccc(Nc2cc3ccccc3[n+](CCCCCc3ccccc3)c2)cc1.[I-]	–	4 µg/mL	15 µg/mL	> 20 µg/mL	6.3 µg/mL	12.5 µg/mL	> 20 µg/mL	> 20 µg/mL	10 µg/mL	> 20 µg/mL	> 25 µg/mL	–
CCc1ccc(N(CCCCCC2CCCCC2)c2ccc[n+](C)c2)cc1.[I-]	–	0.4 µg/mL	1.3 µg/mL	2.5 µg/mL	0.6 µg/mL	5 µg/mL	5 µg/mL	–	2.7 µg/mL	5 µg/mL	10 µg/mL	–

Structure (SMILES)	inhibition (Aspergillus fumigatus [1])	IC50 (Cryptococcus neoformans [2])	IC50 (Candida albicans [3])	MIC (Candida albicans [4])	MIC (Cryptococcus neoformans [5])	MFC (Cryptococcus neoformans [6])	MFC (Candida albicans [7])	MFC (Aspergillus fumigatus [8])	IC50 (Aspergillus fumigatus [9]; [12])	MIC (Aspergillus fumigatus [10])	CC50 at 48 h [11]	IC50 (Aspergillus fumigatus [9])
[I-].c1ccc(Nc2cc3ccccc3[n+](CCCCCC3CCCCC3)c2)cc1	–	1.5 µg/mL	3.5 µg/mL	10 µg/mL	2.5 µg/mL	10 µg/mL	> 20 µg/mL	10 µg/mL	1 µg/mL	2.5 µg/mL	–	–
C[n+]1c2cc(Cl)ccc2c(Cl)c2[nH]c3ccccc3c21.[I-]	–	6 µg/mL	1 µg/mL	10 µg/mL	10 µg/mL	> 20 µg/mL	> 20 µg/mL	–	> 20 µg/mL	–	10 µg/mL	–
C[n+]1cc(N(CCCCCC2CCCCC2)c2ccccc2)cc2ccccc21.[I-]	–	0.2 µg/mL	1.2 µg/mL	2.5 µg/mL	0.3 µg/mL	0.6 µg/mL	2.5 µg/mL	10 µg/mL	4.6 µg/mL	10 µg/mL	9.8 µg/mL	–
Cc1ccc(N(CCCCCC2CCCCC2)c2ccc[n+](C)c2)cc1.[I-]	–	1.5 µg/mL	1.5 µg/mL	2.5 µg/mL	2.5 µg/mL	5 µg/mL	10 µg/mL	5 µg/mL	1.5 µg/mL	5 µg/mL	> 10 µg/mL	–
C[n+]1c2ccccc2cc2[nH]c3ccc(Cl)cc3c21.[I-]	–	15 µg/mL	4.5 µg/mL	> 20 µg/mL	> 20 µg/mL	–	–	–	> 20 µg/mL	–	1.5 µg/mL	–
COc1cccc(N(CCCCCC2CCCCC2)c2ccc[n+](C)c2)c1.[I-]	inactive	3.6 µg/mL	8.9 µg/mL	20 µg/mL	5 µg/mL	5 µg/mL	> 20 µg/mL	–	–	–	> 10 µg/mL	–
C[n+]1c2ccccc2cc2[nH]c3ccc(Br)cc3c21.[I-]	–	2.5 µg/mL	2.5 µg/mL	> 20 µg/mL	20 µg/mL	–	–	–	–	10 µg/mL	0.93 µg/mL	–
C[n+]1c2ccccc2cc2[nH]c3c(Cl)cccc3c21.[I-]	–	> 20 µg/mL	> 20 µg/mL	–	–	–	–	–	–	–	3.2 µg/mL	–
C[n+]1cc(N(CCCCCC2CCCCC2)c2cccc(Cl)c2)cc2ccccc21.[I-]	–	0.9 µg/mL	0.9 µg/mL	2.5 µg/mL	1.3 µg/mL	5 µg/mL	10 µg/mL	10 µg/mL	1 µg/mL	2.5 µg/mL	> 10 µg/mL	–
C[n+]1c2ccc(Cl)cc2cc2[nH]c3ccccc3c21.[I-]	–	2 µg/mL	0.5 µg/mL	5.5 µg/mL	5 µg/mL	> 20 µg/mL	> 20 µg/mL	> 20 µg/mL	10 µg/mL	> 20 µg/mL	–	–
C[n+]1cccc(N(CCCCCC2CCCCC2)c2ccccc2C(F)(F)F)c1.[I-]	inactive	2.3 µg/mL	2.6 µg/mL	5 µg/mL	5 µg/mL	5 µg/mL	5 µg/mL	–	–	–	–	–
C[n+]1cccc(N(CCCCCC2CCCCC2)c2ccc(Cl)cc2)c1.[I-]	–	1 µg/mL	1.5 µg/mL	3.1 µg/mL	1.6 µg/mL	–	–	–	1 µg/mL	1.6 µg/mL	> 10 µg/mL	–
Cc1ccccc1N(CCCCCC1CCCCC1)c1ccc[n+](C)c1.[I-]	–	1.5 µg/mL	2.6 µg/mL	5 µg/mL	2.5 µg/mL	2.5 µg/mL	5 µg/mL	> 20 µg/mL	19 µg/mL	> 20 µg/mL	–	–
CSc1ccc(N(CCCCCC2CCCCC2)c2ccc[n+](C)c2)cc1.[I-]	–	1.2 µg/mL	2 µg/mL	5 µg/mL	1.3 µg/mL	2.5 µg/mL	10 µg/mL	10 µg/mL	6.4 µg/mL	10 µg/mL	> 10 µg/mL	–
C[n+]1c2cccc(Cl)c2cc2[nH]c3ccccc3c21.O=S(=O)([O-])C(F)(F)F	–	7 µg/mL	0.6 µg/mL	> 20 µg/mL	> 20 µg/mL	–	–	–	> 20 µg/mL	–	5 µg/mL	–
